ChEMBL document CHEMBL1158984, “Hypolipidemic, anti-inflammatory, and antineoplastic activity and cytotoxicity of flavonolignans isolated from Hydnocarpus wightiana seeds” (J Nat Prod, 1991)
Converted amounts (≈) assume the structure as drawn.

Experiments:
[1] = tested on: Mus musculus; test: Hypolipidemic activity in CF1 mouse assessed as serum cholesterol level at 150 mg/kg/day administered for 16 days measured on day 9 relative to control; format: functional
Summary of the method: (§1)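 Male CF1 mice (28 g) were dosed daily for 16 days, with drug suspended in 1% carboxymethylcellulose. On days 9 and 16 blood was drawn from the tail vein and serum spun at 3000 g for 3 min. Total cholesterol was measured by the Liebermann-Burchard reaction and triglyceride by a commercial kit. Results are percent of vehicle control, n = 6, mean ± SD, Student's t-test.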

[2] = tested on: Mus musculus; test: Hypolipidemic activity in CF1 mouse assessed as serum triglyceride level at 150 mg/kg/day administered for 16 days measured on day 16 relative to control
[3] = tested on: Mus musculus; test: Hypolipidemic activity in CF1 mouse assessed as serum triglyceride level at 150 mg/kg/day administered for 16 days measured on day 16 relative to control; format: functional; summary of the method: as §1
[4] = tested on: SW480; test: Cytotoxicity against human SW480 cells after 3 days by trypan blue exclusion technique; format: functional; conditions: SW480, 72 h, read-out: ED50 (the source's name)
Summary of the method: (§2)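 Tumor cells were mixed on day 0 with sterile drug at 1–100 µg/ml (from 1 mM stock in 0.05% Tween 80 water) in growth medium, 1 ml final. Cells were counted on day 3, while growth was still logarithmic. The concentration killing 50% of cells was read from a semilog plot.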

[5] = Cytotoxicity against human MB9812 cells after 3 days by trypan blue exclusion technique; format: functional; conditions: MB9812, 72 h, read-out: ED50 (the source's name); summary of the method: as §2
[6] = tested on: L1210; test: Cytotoxicity against mouse L1210 cells after 3 days by trypan blue exclusion technique; format: functional; conditions: L1210, 72 h, read-out: ED50 (the source's name); summary of the method: as §2
[7] = Cytotoxicity against human TMOLT3 cells after 3 days by trypan blue exclusion technique; format: functional; conditions: MOLT-3, 72 h, read-out: ED50 (the source's name); summary of the method: as §2
[8] = tested on: KB; test: Cytotoxicity against human KB cells after 3 days by trypan blue exclusion technique; format: functional; conditions: 72 h, read-out: ED50 (the source's name); summary of the method: as §2
[9] = Cytotoxicity against human HeLaS3 cells after 3 days by trypan blue exclusion technique; format: functional; conditions: HeLa S3, 72 h, read-out: ED50 (the source's name); summary of the method: as §2
[10] = Cytotoxicity against human EH118MG cells after 3 days by trypan blue exclusion technique; format: functional; conditions: 72 h, read-out: ED50 (the source's name); summary of the method: as §2
[11] = tested on: Mus musculus; test: Hypolipidemic activity in CF1 mouse assessed as serum cholesterol level at 8 mg/kg/day, ip administered for 16 days measured on day 9 relative to control; format: functional; conditions: route intraperitoneal; summary of the method: as §1
[12] = Cytotoxicity against human TE-418 cells after 3 days by trypan blue exclusion technique; format: functional; conditions: TE-418, 72 h, read-out: ED50 (the source's name); summary of the method: as §2
[13] = tested on: Mus musculus; test: Antiinflammatory activity against CF1 mouse assessed as inhibition of carrageenan-induced paw edema at 8 mg/kg/day, ip administered 30 mins before carrageenan challenge measured after 3 hrs relative to control; format: functional; conditions: route intraperitoneal
Summary of the method: (§3)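 CF1 male mice (ca. 25 g) got drug ip in 0.05% Tween 80 water twice, 3 h and 30 min before 0.2 ml of 1% carrageenan in 0.9% saline was injected into the right hind plantar surface. The left foot got saline as baseline. After 3 h both feet were cut off at the ankle and paw weight gain was compared; results are percent inhibition, n = 6, mean ± SD.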

[14] = tested on: Ehrlich; test: In vivo antineoplastic activity against mouse Ehrlich ascite carcinoma cells xenografted in CF1 mouse assessed as inhibition of tumor growth at 8 mg/kg/day after 9 days relative to control; format: functional; conditions: 216 h
Summary of the method: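 On day 0, CF1 male mice (ca. 25 g) received 2 × 10^6 Ehrlich ascites cells ip in isotonic saline. Drug in 0.05% Tween 80 water was given at 8 mg/kg/day on days 1–9. On day 10 ascites fluid was collected, and volume and packed-cell volume per animal were used to calculate percent tumor growth inhibition; n = 6, mean ± SD.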

[15] = tested on: Mus musculus; test: Hypolipidemic activity in CF1 mouse assessed as serum cholesterol level at 8 mg/kg/day, ip administered for 16 days measured on day 16 relative to control
[16] = tested on: Mus musculus; test: Hypolipidemic activity in CF1 mouse assessed as serum cholesterol level at 8 mg/kg/day, ip administered for 16 days measured on day 16 relative to control; format: functional; conditions: route intraperitoneal; summary of the method: as §1
[17] = tested on: Mus musculus; test: Toxicity in CF1 mouse assessed as change in food consumption at 8 mg/kg/day administered in multiple doses for 16 days; format: organism-based; conditions: in vivo, 384 h
Summary of the method: (§4)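 During 16 days of multiple ip dosing at 8 mg/kg/day, mice were watched for body weight loss, food consumption, and behavioral, CNS and motor activity.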

[18] = tested on: Mus musculus; test: Toxicity in CF1 mouse assessed as behavioral changes at 8 mg/kg/day administered in multiple doses for 16 days; format: organism-based; conditions: in vivo, 384 h; summary of the method: as §4
[19] = tested on: Mus musculus; test: Toxicity in CF1 mouse assessed as body weight loss at 8 mg/kg/day administered in multiple doses for 16 days; format: organism-based; conditions: in vivo, 384 h; summary of the method: as §4
[20] = tested on: Mus musculus; test: Toxicity in CF1 mouse assessed as change in CNS and motor activity at 8 mg/kg/day administered in multiple doses for 16 days; format: organism-based; conditions: in vivo, 384 h; summary of the method: as §4
[21] = tested on: Mus musculus; test: Antiinflammatory activity against CF1 mouse assessed as inhibition of carrageenan-induced paw edema at 10 mg/kg administered 30 mins before carrageenan challenge measured after 3 hrs relative to control; format: functional; summary of the method: as §3
[22] = tested on: Mus musculus; test: Antiinflammatory activity against CF1 mouse assessed as inhibition of carrageenan-induced paw edema at 50 mg/kg administered 30 mins before carrageenan challenge measured after 3 hrs relative to control; format: functional; summary of the method: as §3

SMILES | EC50 [4] | EC50 [5] | EC50 [6] | EC50 [7] | EC50 [8] | EC50 [9] | EC50 [10] | Activity [11] | EC50 [12] | inhibition in vivo at 8 mg/kg/day [13] | inhibition in vivo at 8 mg/kg/day [14] | Activity [15] | Activity [16] | further results
CCOC(=O)C(C)(C)Oc1ccc(Cl)cc1 [CLOFIBRATE] | – | – | – | – | – | – | – | – | – | – | – | – | – | Activity [1]: 88%; Activity [2]: 75%; Activity [3]: 75%
Nc1ccn([C@@H]2O[C@H](CO)[C@@H](O)[C@@H]2O)c(=O)n1 [CYTARABINE] | 3.42 µg/mL (≈ 14.1 µM) | 4.6 µg/mL (≈ 18.9 µM) | 2.76 µg/mL (≈ 11.3 µM) | 2.67 µg/mL (≈ 11 µM) | 2.84 µg/mL (≈ 11.7 µM) | 2.13 µg/mL (≈ 8.76 µM) | 1.88 µg/mL (≈ 7.73 µM) | – | – | – | – | – | – | –
O=c1[nH]cc(F)c(=O)[nH]1 [FLUOROURACIL] | 3.09 µg/mL (≈ 23.8 µM) | 5.64 µg/mL (≈ 43.4 µM) | 1.41 µg/mL (≈ 10.8 µM) | 2.14 µg/mL (≈ 16.5 µM) | 1.25 µg/mL (≈ 9.61 µM) | 2.47 µg/mL (≈ 19 µM) | 1.28 µg/mL (≈ 9.84 µM) | – | – | – | – | – | – | –
COc1cc([C@H]2Oc3cc(-c4cc(=O)c5c(O)cc(O)cc5o4)ccc3O[C@@H]2CO)ccc1O [HYDNOCARPIN] | 2 µg/mL (≈ 4.31 µM) | 8.18 µg/mL (≈ 17.6 µM) | 3.65 µg/mL (≈ 7.86 µM) | 2.94 µg/mL (≈ 6.33 µM) | 1.15 µg/mL (≈ 2.48 µM) | 2.02 µg/mL (≈ 4.35 µM) | 2.59 µg/mL (≈ 5.58 µM) | 83% | 2.14 µg/mL (≈ 4.61 µM) | 42% | 84.8% | 62% | 62% | –
COc1cc(/C=C(\CO)c2cc([C@H]3Oc4cc(-c5cc(=O)c6c(O)cc(O)cc6o5)ccc4O[C@@H]3CO)cc(OC)c2O)ccc1O [HYDNOWIGHTIN] | 2.38 µg/mL (≈ 3.7 µM) | 7.49 µg/mL (≈ 11.7 µM) | 3.07 µg/mL (≈ 4.78 µM) | 4.33 µg/mL (≈ 6.74 µM) | 1.96 µg/mL (≈ 3.05 µM) | 3.01 µg/mL (≈ 4.68 µM) | 5.02 µg/mL (≈ 7.81 µM) | 80% | 2.5 µg/mL (≈ 3.89 µM) | 24% | 12.1% | 59% | 59% | Activity [17]: Non-toxic; Activity [18]: Non-toxic; Activity [19]: Non-toxic; Activity [20]: Non-toxic
NC(=O)NO [HYDROXYUREA] | 4.79 µg/mL (≈ 63 µM) | 7.37 µg/mL (≈ 96.9 µM) | 2.67 µg/mL (≈ 35.1 µM) | 3.18 µg/mL (≈ 41.8 µM) | 5.29 µg/mL (≈ 69.6 µM) | 1.96 µg/mL (≈ 25.8 µM) | 2.27 µg/mL (≈ 29.8 µM) | – | 7.54 µg/mL (≈ 99.1 µM) | – | – | – | – | –
COc1ccc2c(c1)c(CC(=O)O)c(C)n2C(=O)c1ccc(Cl)cc1 [INDOMETHACIN] | – | – | – | – | – | – | – | – | – | – | – | – | – | inhibition in vivo at 10 mg/kg [21]: 78%
COc1cc([C@@H]2c3c(oc4cc(O)cc(O)c4c3=O)-c3cc(O)c(O)cc3[C@@H]2CO)ccc1O [NEOHYDNOCARPIN] | 2.03 µg/mL (≈ 4.37 µM) | 4.53 µg/mL (≈ 9.75 µM) | 3.29 µg/mL (≈ 7.08 µM) | 3.05 µg/mL (≈ 6.57 µM) | 1.06 µg/mL (≈ 2.28 µM) | 2.12 µg/mL (≈ 4.56 µM) | 4.07 µg/mL (≈ 8.76 µM) | 85% | 2.49 µg/mL (≈ 5.36 µM) | 6% | 43.1% | 79% | 79% | –
CCCCC1C(=O)N(c2ccccc2)N(c2ccccc2)C1=O [PHENYLBUTAZONE] | – | – | – | – | – | – | – | – | – | – | – | – | – | inhibition in vivo at 50 mg/kg [22]: 47%
